SENP7 inh: blocks the human protease SENP7. Q9BQF6. recombinant SENP7, Z-RLRGG-aminoluciferin luminescence, 40 min. inhibition, % at 5 µM. hit rate 1.5% among 330,000. AID 434973;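 active = inhibition above about 50% at the single test dose, limit read from the data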
SENP8 block-1: blocks human SENP8 cleavage of Nedd8 substrate; recombinant SENP8, Nedd8 substrate fluorescence; AID 602440; inhibition, % at 20 µM; hit rate 0.64% among 360,000; Q96LD8; in the data active = inhibition mostly above about 40%, no sharp cut-off; inactive = mostly below about 27%
Platelet DG rel: platelet dense granule release activity. human platelet-rich plasma, SFLLRN dense granule ATP release, luminescence. inhibition, %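 (compounds screened at 7.5 µM in platelet-rich plasma)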. hit rate 0.22% among 300,000;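 active = mean replicate score, as percent of positive control, at or above 50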
SENP6 inh: blocks the human protease SENP6. hit rate 1.8% among 330,000. inhibition, % at 10 µM. Recombinant SENP6 catalytic domain, aminoluciferin luminescence. AID 2599;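 active = inhibition above about 50% at the single tested dose, limit read from the data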
Target sequence (Q9GZR1 628-1112 limits assumed): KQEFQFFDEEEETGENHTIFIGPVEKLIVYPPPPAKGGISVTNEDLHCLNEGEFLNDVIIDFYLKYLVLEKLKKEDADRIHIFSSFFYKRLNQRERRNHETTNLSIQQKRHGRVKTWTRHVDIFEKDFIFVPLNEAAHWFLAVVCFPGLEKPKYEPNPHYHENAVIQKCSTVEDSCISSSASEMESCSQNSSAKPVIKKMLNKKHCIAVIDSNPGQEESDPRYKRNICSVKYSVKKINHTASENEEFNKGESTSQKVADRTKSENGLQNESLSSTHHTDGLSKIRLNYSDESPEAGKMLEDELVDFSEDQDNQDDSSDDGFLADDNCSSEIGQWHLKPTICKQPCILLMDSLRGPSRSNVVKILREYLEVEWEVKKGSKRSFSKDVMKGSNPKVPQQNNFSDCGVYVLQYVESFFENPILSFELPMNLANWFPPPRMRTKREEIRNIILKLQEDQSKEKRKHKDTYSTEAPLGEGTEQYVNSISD
SENP1 inh: SENP1 (human) catalytic domain inhibition. hit rate 0.21% among 360,000. inhibition, % at 10 µM. recombinant SENP1 catalytic domain, CyPet-SUMO1-YPet FRET cleavage;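 active = inhibition at least 30% at 10 µM, raw YFP signal under a set limit, fluorescence ratio 0.5 to 1.5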
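Test system: recombinant human SENP1 catalytic domain, His6-tagged / Medium: pH 8 Tris buffer with EDTA, NaCl, BME, BSA, NP40, catalase / Also added: SUMO1 FRET substrate flanked by Cypet and Ypet, 25 nM / Times: 50 min reaction at room temperature / Signal: FRET, CFP and YFP emission / Control set: no-enzyme low control and enzyme-plus-DMSO high control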
SENP8 block-2: inhibitors of human SENP8 protease | purified SENP8, Z-RLRGG-aminoluciferin cleavage, luminescence | inhibition, % at 10 µM | hit rate 1.2% among 330,000 | AID 2540; in the data active = inhibition above about 50%
SENP8 inh conf: SENP8 (human) inhibition, single concentration confirmation | shares compounds with SENP8 block-1 | purified SENP8, Nedd8-AMC/pro-Nedd8 cleavage fluorescence, 30 min | inhibition, % at 25 µM | hit rate 15% among 1,400 | AID 624319; in the data active = inhibition mostly above about 39%, no sharp cut-off; inactive = mostly below about 34%
Large screens that a line does not name were inactive (follow-up assays come after a bar, where shown). An excerpt weighted towards active compounds, which were near 2.6% of everything screened.

C[C@@H]1CN(Cc2nc(-c3cccs3)no2)C[C@H](C)O1	SENP8 block-1 42 | SENP8 inh conf inactive
COc1cc(CC(=O)OCC(=O)N(C)C2CCCCC2)cc(OC)c1OC	none (no result: Platelet DG rel)
O=C1CC(SC(=S)C2CCCC2=O)C(=O)N1 (stereo not given)	SENP8 block-1 41 (no result: SENP7 inh, Platelet DG rel, SENP6 inh, SENP8 block-2) | SENP8 inh conf inactive
O=Cc1cccc(Oc2ncccn2)c1	none
CC(C)(C)OC(=O)NCCCCCNC(=O)c1nc[nH]c1C(=O)N1CCc2ccccc2C1	SENP8 block-1 47.9 (no result: Platelet DG rel) | SENP8 inh conf 56.8
COc1ccc(NC(=O)[C@@H](NC(=O)N2C[C@H]3C[C@@H](C2)c2cccc(=O)n2C3)C(C)C)cc1OC	SENP8 block-1 45.1 | SENP8 inh conf inactive
O=C(O)/C=C\C(=O)Nc1ccc(N2CCN(c3ccc(F)cc3)CC2)cc1	SENP8 block-1 38 | SENP8 inh conf inactive
COCCCN(CCC#N)C(=O)c1c(-c2c(Cl)cccc2Cl)noc1C	none
O=C1CC(CC(=O)N/N=C/c2ccccc2[N+](=O)[O-])=NN1	SENP8 block-1 40 | SENP8 inh conf inactive
NC(=O)c1nsc(C(=O)N(CCc2ccccc2)C(C(=O)NC2CCCC2)c2ccco2)c1N (stereo not given)	none
C=CCOc1ccc(/C=C2\SC(=S)N(N3CCOCC3)C2=O)cc1	none
N#CC(C#N)=c1ccc2c(c1)N1C3=C(CCCC3)CC3CCCCC31N=2 (stereo not given)	SENP8 block-1 42.8 | SENP8 inh conf inactive
CCOC(=O)C(=CN=C(N)Nc1nc2ccccc2o1)C(=O)OCC	none
OCCN1CCN(C(=S)c2ccc(Cl)c(Cl)c2)CC1	SENP8 block-1 42.2 | SENP8 inh conf 34.1
COc1cccc(-n2sc3c(c2=S)-c2cc(OC)ccc2NC3(C)C)c1	none
O=C(COC(=O)Cc1n[nH]c(=O)c2ccccc12)Nc1ccc(Cl)cn1	none (no result: Platelet DG rel)
CN(C)C(=O)c1cnc(Cc2c[nH]c3ccccc23)c(I)c1	none (no result: SENP7 inh, Platelet DG rel, SENP6 inh, SENP8 block-2)
Cc1ccc(-n2cnc(N)c2C(=O)c2cccc([N+](=O)[O-])c2)cc1	SENP8 block-1 54.8 | SENP8 inh conf inactive
COC(=O)c1cc(CNC(=O)c2ccc(N3CCCC3)c([N+](=O)[O-])c2)ccc1OC	none
COCCCN1C(=O)C(=O)/C(=C(/O)c2ccc(S(=O)(=O)N3CCCCC3)cc2)C1c1ccc(O)c(OC)c1 (stereo not given)	none
Cc1cc2nc(-c3ccc(SCc4ccc(C#N)cc4)nc3)[nH]c2cc1C	none
COc1ccc(C(=O)Cn2c(C)nc([N+](=O)[O-])c2Br)cc1	none
COc1ccc2oc(=N)c(C(=O)Nc3cccc(C)c3C)cc2c1	none
Nc1c(C(=O)c2ccccc2)sc2nsc(SCCN3CCCC3)c12	SENP8 block-1 44 | SENP8 inh conf inactive
CC1CCCC/C1=N/Nc1ccc([N+](=O)[O-])cc1[N+](=O)[O-] (stereo not given)	SENP8 block-1 47.1 | SENP8 inh conf inactive
COC(=O)[C@@]12C[C@@H](CC(=O)NCc3cccs3)C(=O)N(Cc3cccc4ccccc34)C1=CCC(C)(C)C2	none (no result: SENP7 inh, Platelet DG rel, SENP6 inh, SENP8 block-2)
Cc1ccc(S(=O)(=O)CC(=O)c2cc(C)c(O)c(C)c2)cc1	none
Cc1ccc(S(=O)(=O)NC(=O)Nc2ccc(N(C)C)cc2)cc1	SENP8 block-1 74.6 | SENP8 inh conf 63.8
COc1ccc2c(CC(=O)Nc3ccc4nc(N5CCOCC5)sc4c3)coc2c1	none (no result: SENP7 inh, Platelet DG rel, SENP6 inh, SENP8 block-2)
O=C(NC(CC(=O)N1CCN(c2ccccc2O)CC1)c1ccccc1)c1ccccc1Cl (stereo not given)	none (no result: Platelet DG rel)
O=C(O)c1ccc(N=c2oc3cc(O)ccc3cc2C(=O)NCc2ccccc2)cc1	none
CC1=NN(c2ccc(C)cc2C)C(=O)C1C(c1cccc(O)c1)C1C(=O)N(c2ccc(C)cc2C)N=C1C (stereo not given)	SENP8 block-1 60 | SENP8 inh conf 44
COc1ccc(N2C(=O)[C@@H]3[C@H](C2=O)[C@H]2c4ccccc4C=CN2[C@@H]3C(=O)Nc2ccccc2)cc1	SENP8 block-1 43.8 (no result: Platelet DG rel) | SENP8 inh conf 80.2
Cc1ccc(CN2CC(N3CC=CC3)CS2(=O)=O)cc1 (stereo not given)	SENP8 block-1 48 (no result: SENP7 inh, Platelet DG rel, SENP6 inh, SENP8 block-2) | SENP8 inh conf inactive
Cc1cccc(NC(=O)Cc2ccc(F)cc2)c1	SENP8 block-1 42 | SENP8 inh conf inactive
